The values below come from ChEMBL document CHEMBL1148147, “New oplopane and eremophilane derivatives from Robinsonecio gerberifolius” (J Nat Prod, 2003).

What all share (format): functional, cell-based
The test system of one experiment is PC-3. The experiment is described as follows: Cytotoxicity against human PC3 cells. In short, it runs like this:
(§1)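 Human cancer cell lines (HCT-15 colon, MCF-7 breast, U-251 central nervous system, PC-3 prostate, K562 leukemia) tested over a dose range using the National Cancer Institute cytotoxicity screening protocol.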

Another experiment has as its system U-251. The experiment is described as follows: Cytotoxicity against human U251 cells. In short, it runs like this:
as §1

In a further experiment the test system is K562. Briefly: Cytotoxicity against human K562 cells. The gist of the method:
as §1

Another experiment relates to HCT-15. Briefly: Cytotoxicity against human HCT15 cells. The gist of the method:
as §1

The subject of the next experiment is MCF7. Briefly: Cytotoxicity against human MCF7 cells. In short, it runs like this:
as §1

The structures appear in SMILES notation. Activity calls are given as the source filed them. The rule behind the calls is not given here.

As to `C/C=C(/C)C(=O)O[C@H]1C[C@@H](O)C2=CC(=O)C(C(C)(C)O)=C[C@]2(C)[C@H]1C`, the result with PC-3, in the experiment on U-251, with K562, with HCT-15 and in the experiment with MCF7 was inactive.
As a reminder, the IC50 is the concentration needed to halve the response being measured. `COc1cccc2c1C(=O)c1c(O)c3c(c(O)c1C2=O)C[C@@](O)(C(=O)CO)C[C@@H]3O[C@H]1C[C@H](N)[C@H](O)[C@H](C)O1` [DOXORUBICIN] gave an IC50 in the experiment on PC-3 of 0.32 µM.
As for `C/C=C(/C)C(=O)O[C@H]1C[C@@H](OC(=O)/C(C)=C/C)C2=CC(=O)C(=C(C)C)C[C@]2(C)[C@H]1C`, the IC50 with PC-3 was determined as 10.7 µM; with U-251, 17.6 µM; in the experiment on K562, 51.1 µM; with HCT-15, 12.8 µM; in the experiment on MCF7, 21 µM.
`C/C=C(/C)C(=O)O[C@H]1C[C@@H](O)C2=CC(=O)C(=C(C)C)C[C@]2(C)[C@H]1C`: the IC50 with PC-3 was 33.2 µM; in the experiment with U-251, 24.1 µM; with K562, greater than 100 µM; in the experiment on HCT-15 it was greater than 100 µM; in the experiment with MCF7, greater than 100 µM.
For `C/C=C(/C)C(=O)O[C@H]1C[C@H]2O[C@]23Cc2occ(C)c2C[C@]3(C)[C@H]1C`, the result in the experiment with PC-3, in the experiment with U-251, in the experiment on K562, in the experiment with HCT-15 and in the experiment with MCF7 was inactive.
As to `C=C1C[C@@H](OC(C)=O)[C@@H](C(C)C)[C@@H]2[C@@H](C(C)=O)[C@@H](OC(=O)/C(C)=C\C)C[C@@H]12`, the IC50 in the experiment with PC-3 was determined as 78.7 µM; with U-251, 13 µM; in the experiment with K562 it was 13 µM; in the experiment with HCT-15, 43.6 µM; in the experiment on MCF7 it was 33.9 µM.
Consider `C/C=C(/C)C(=O)O[C@H]1C[C@@H](O)C2=CC(=O)C(C(C)(C)OO)=C[C@]2(C)[C@H]1C`, for which the IC50 with PC-3 was 16.5 µM; in the experiment with U-251 it was 33.7 µM; with K562 it was 46.3 µM; in the experiment on HCT-15, greater than 100 µM; in the experiment on MCF7, greater than 100 µM.
